Data taken from ChEMBL document CHEMBL4513216, “Probing the Open Global Health Chemical Diversity Library for Multistage-Active Starting Points for Next-Generation Antimalarials” (ACS Infect Dis, 2020).

experiment: Toxicity liver stage against HepG2, at 10uM; assay type: cell-based; set-up: test concentration 10 uM, cell line HepG2-A16-CD81EGFP; settings: human, HepG2-A16-CD81EGFP cells; read-out: INHIBITION
Procedure, shortened: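 Uninfected HepG2-A16-CD81EGFP cells, 3 × 10^3 per well, 1536-well, plated on prespotted compound at 10 μM final, parasite-free screening media added to match infected plates; puromycin 10 μM positive, DMSO 0.5% negative; run in parallel with 48 h PbLuc assay at 37 °C, 5% CO2; viability by CellTiter-Glo luminescence, normalized to controls.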

Structure (SMILES) | cytotoxicity at 10 µM [%]
CCCNC(=O)CN1CCC(NCc2csc(C(C)C)n2)CC1 | -1.4
O=C(c1ccncc1)N1CCC(c2nc(O)cc(-c3ccncc3)n2)C1 (configuration not stated) | 0.873
CNC(=O)C1CCN(Cc2nc(-c3ccc(SC)cc3)oc2C)C1 (configuration not stated) | -0.465
CC(C)Cn1c2c(ccc1=O)CC(NC(=O)c1ccsc1)CC2 (configuration not stated) | -109
CNS(=O)(=O)C1CCN(c2cc(C(C)C)nc(C(C)C)n2)C1 (configuration not stated) | -3.33
O=C(NCCNc1ncccn1)NCCc1c(F)cccc1F | 7.49
O=C(NCc1nncn1C1CC1)C1(c2ccc(F)cc2)CCCC1 | -1.89
CC(C)CC(=O)NCC(O)c1c(F)cccc1F (configuration not stated) | -2.24
CN(C)c1nc(N)nc(CN2CCC(c3nc4ccccc4o3)CC2)n1 | -6.9
Cc1nc[nH]c1CN1CCn2nc(CN3Cc4ccccc4C3)cc2C1 | 3.79
c1ccc(N2CCN(Cc3cnc(C4CCCCO4)nc3)CC2)cc1 (configuration not stated) | 0.59
Cc1cnn(CCNCC(O)c2ccc(F)c(F)c2)c1 (configuration not stated) | -0.796
CC(C)=CCS(=O)(=O)Cc1noc(CC(C)C)n1 | -4.59
Cc1noc(CN(Cc2cccs2)C2CC2)n1 | -0.243
N#Cc1cccc(CN2CC[C@@H]3CN(c4ncccn4)CCO[C@@H]3C2)c1 | -6.51
COc1ccccc1Oc1ncccc1CNC(=O)[C@H](C)O | -2.64
CNC(=O)c1cnc2c(C)csc2c1 | -22.3
Cn1nnnc1SC1CCN(c2ccccc2Cl)C1=O (configuration not stated) | 5.12
O=C(NS(=O)(=O)c1ccc(F)cc1)C1CCOc2ccccc21 (configuration not stated) | 9.91
CN(C)c1ncccc1CNC(=O)N1CCCC1c1ccsc1 (configuration not stated) | -6.33
CN(C)CCN1CCOCC2(CCCN(C(=O)c3ccccc3)C2)C1 (configuration not stated) | 5.31
CC1CCN(C(=O)Cc2ccc(S(=O)(=O)C(F)F)cc2)CC1 | 2.98
CCN(CC)C(=O)Cn1ccc2cc(NC(C)=O)ccc21 | -10.2

Structure (SMILES) | cytotoxicity at 10 µM [%]
Cc1ccc(O)c(C(=O)NCCS(=O)(=O)Cc2ccccc2)c1 | 4.57
CCn1ccnc1CN1CCCC1c1noc(C2CC2)n1 (configuration not stated) | -17.4
O=C(O)C1CCN(C(=O)Cn2ccc3c(Cl)cccc32)CC1 | -3.91
COc1cc(C#N)ccc1OCC(=O)NS(=O)(=O)c1ccccc1 | 0.165
CC(CO)NCc1csc2c1CCCC2 (configuration not stated) | -11.3
O=C(NCCCn1cccn1)c1nc2ccccc2[nH]1 | -7.16
CCN(CC)C(=O)COc1ccnc2cc(OC)ccc12 | -2.17
c1cnn(Cc2nnc3n2CCCN(Cc2ccsc2)C3)c1 | -0.714
CC1CN(C(=O)NCCn2ccnc2)CCO1 (configuration not stated) | -49.5
COCCS(=O)(=O)c1ncc(CN(C)CC(C)C)n1Cc1ccccc1 | -1.27
CNC(=O)CCc1cc(C2CCCCN2C)nc(C)n1 (configuration not stated) | -0.956
Cc1cccc(C)c1Nc1noc2c1CN(C(=O)c1cn(C)cn1)CC2 | 12.9
Cc1ccsc1C(=O)Nc1cnn(CC(=O)NC2CCCC2)c1 | -1.65
Cc1cc(C)cc(CN2CCN(Cc3cc(C#N)n(C)c3)CC2=O)c1 | 6.24
CCCc1ccc(CN2CCC3(CC2)CNC(=O)C3)o1 | -3.71
CNc1nc(CNC(=O)Nc2cccc(Cl)c2Cl)cs1 | -15.8
CN(C)C(=O)NC[C@H]1OC[C@@H]2CCN(Cc3ccoc3)C[C@@H]21 | 2.82
CN(C)CCN1C(=O)CC[C@@H]2[C@H]1CCN2C(=O)c1ccc(C#N)cc1 | -7.82
Cc1cc(C(=O)N2C[C@@H](CN3CCOCC3)C[C@H](CO)C2)nc(C)n1 | 3.63
Cc1nc(CN(C)CC2CCCN2c2cccnn2)nc2ccccc12 (configuration not stated) | -6.31
COc1ccc(C[C@H]2CN(C(=O)c3ccc(C)nc3)CC[C@@H]2OC)cc1 | 4.76
CCN1CCC(c2nnc(CN3CCCC3)n2C2CC2)CC1 | -7.3
CN(Cc1ccccc1Cl)C(C(=O)O)c1ccc(F)c(CO)c1 (configuration not stated) | -46.4

Structure (SMILES) | cytotoxicity at 10 µM [%]
Cc1cccc(CN2CCc3nnc(Cn4cccc4)n3CC2)n1 | 1.7
O=C(O)CSc1nnc(-c2cn[nH]c2)n1-c1ccccc1Cl | -3.54
Cc1ccc(CN2CCc3[nH]nc(C(=O)N(C)C)c3C2)s1 | -7.55
c1csc(CN2CCC3(CCCN3CC3CC3)CC2)n1 | 8.22
Cc1nc(C)n(CC2CCCN2Cc2nc3ccccc3n2C)n1 (configuration not stated) | -2.21
Cc1cccc(CN2Cc3[nH]nc(COc4cccnc4)c3C2)n1 | 0.288
NC(=O)C1CN(c2ccc3cc(Br)ccc3n2)CCO1 (configuration not stated) | 4.94
O=C(O)c1ccc2c(CN3CCCC3)c[nH]c2c1 | -2.09
COc1ccccc1C(=O)N1CC(=O)N(CC2CC2)CC(O)C1 (configuration not stated) | 5.99
Cc1ncsc1CCN(C)C(=O)CCc1nc2cccnc2n1C | -149
CNc1ccc(CC2CCCN(C(=O)c3cccc(C)n3)C2)nn1 (configuration not stated) | -12.3
O=C(NC1CC1)[C@@H]1CCO[C@@H]2CCN(CCc3ccccc3)C[C@@H]21 | 3.6
c1ccc(-c2nc(CNCCn3cccn3)cs2)nc1 | -21.1
c1ccc(N2CCOCC3(CCCN(c4nccs4)C3)C2)nc1 (configuration not stated) | -104
CC(=O)N1[C@H](CN(C)C)C[C@@H]2CN(C(=O)c3cccc(F)c3)CC[C@@H]21 | 5.85
O=C(NCc1ccc(-c2ccn[nH]2)cc1)N1CCC(N2CCCC2)C1 (configuration not stated) | -8.35
Cc1ccc(CN2CCN(c3nc4c(s3)c(C)nn4C)C(C)C2=O)cc1 (configuration not stated) | 76.5
Cc1cc(NC(=O)CN2CCc3cnc(C)nc3C2)on1 | -5.33
CN1CC[C@H](N(Cc2ccccc2)CC2CC2)C[C@H](O)C1 | -1.47
CN1CCN(Cc2ccncc2)Cc2cccnc21 | -72.7
CCC(=O)NCCCn1c(-c2cccnc2C)cc2cccnc21 | 3.84
Cc1nn(C)c(N(C)C)c1CNCc1ccnc(N2CCCCC2)c1 | -9.32
Cc1cnc(C(=O)NCC2Cc3ccccc3O2)cn1 (configuration not stated) | -0.71

Structure (SMILES) | cytotoxicity at 10 µM [%]
COCCCN(C)S(=O)(=O)c1ccc(C(F)(F)F)cc1C#N | -4.55
CC(C)N1CCC(c2n[nH]cc2-c2ccnc(N)c2)C1 (configuration not stated) | 2.16
CC(C)(C)C(=O)Cn1nc(-c2ccccc2F)ccc1=O | -8.46
O=C(C1CCC1)N1C[C@@H]2CN(Cc3ccncc3)C(=O)[C@@H]2C1 | -113
CCN1CCN(C(=O)c2ccc(OC)nn2)c2ccccc21 | -1.78
Cc1ccc(CN2C[C@@H]3CCCO[C@@H]3[C@H](NC(=O)CC3CC3)C2)s1 | 19.9
CCCc1nnc(N(C)CC2CCN(CC(C)C)C2)o1 (configuration not stated) | -1.41
CCSCCOC(=O)CCCc1ccc2c(c1)CC(=O)N2 | 6.34
N#Cc1cccc(CS(=O)(=O)NCCC(O)c2ccccc2)c1 (configuration not stated) | 0.692
Cc1nc2cc(=O)[nH]n2c(C)c1CC(=O)NCc1ccc(C#N)cc1 | -3.34
Cc1ccc(C(=O)NC2CCCN(c3ncccn3)C2)cn1 (configuration not stated) | -7.08
Cn1cc(-c2nnn3c2COC(CNCc2ccncc2)C3)cn1 (configuration not stated) | 0.887
CCC(C)NC(=O)NCCCn1nc2ccccn2c1=O (configuration not stated) | -8.08
O=C(c1ccc(=O)[nH]n1)N1CCCC1CCc1ccccc1 (configuration not stated) | 8.89
Cc1[nH]ncc1CCCNC(=O)Nc1ccc(F)cc1 | 3.91
CC(C)C(C(=O)NC1CC1)n1cnc2cc(F)c(F)cc21 (configuration not stated) | 15.3
O=C(NCC(F)F)c1ccc(S(=O)(=O)NCCc2ccncc2)cc1 | -7.88
c1nc(N2CCCC2Cn2cncn2)c2ccsc2n1 (configuration not stated) | 14.1
COc1ncccc1NC(=O)N1CCC(C(=O)NC(C)C)CC1 | -3.68
C=C(C)COc1ccccc1C(=O)N1CCC(C(=O)NCC)C1 (configuration not stated) | 8.89
Cc1cccc(CO[C@@H]2CC[C@H]3[C@H]2OCCN3Cc2ccsc2)n1 | -16.3
Cc1nn(-c2ccccc2)cc1C(=O)N1CCCC(n2ccnc2C)C1 (configuration not stated) | -3.11
CCOCC(C)(C)NC(=O)Nc1cc(F)ccc1OC | -3.12

Structure (SMILES) | cytotoxicity at 10 µM [%]
CN(C)c1ncc2c(n1)C1(CCN(Cc3cccnc3)C1)COC2 (configuration not stated) | 9.05
CCN1CCN(C(=O)NCc2cccnc2-n2cccn2)CC1 | -7.97
CN(Cc1cccc(-n2cccn2)c1)c1cc(N2CCCC2)nc(N)n1 | 51.6
O=C(c1ccnnc1)N1C[C@H]2CN(Cc3cccc(F)c3)C(=O)[C@H]2C1 | -77.3
Cc1nc(CNCC(C)c2nc3ccccc3o2)cs1 (configuration not stated) | 14.5
Cc1ccsc1C(=O)N1C[C@@H]2CN(Cc3ccoc3)CCO[C@@H]2C1 | -1.19
O=C(N1CCCO1)[C@@]12CCO[C@@H]1CCN(C1CCCCC1)C2 | -5.23
CCc1nc(CC(=O)NCC2(C(N)=O)CCOCC2)cs1 | -9.92
COCCS(=O)(=O)Nc1ccc(-n2cncn2)c(F)c1 | -12.2
O=S(=O)(c1ccccc1)N1CCC2(CCCN2Cc2cccnc2)C1 (configuration not stated) | -73.5
NS(=O)(=O)N1CCC(CSc2ccccc2)C1 (configuration not stated) | -9.8
Cn1nccc1C1CCN(CC(O)c2cccc(F)c2)CC1 (configuration not stated) | -11.8
CN(C)c1cccc(C(=O)N2CCn3c(nnc3-c3ccccc3)C2)c1 | -0.375
CN1CCN(C)C2(CCN(Cc3ccsc3)CC2)C1=O | 0.0221
Cc1cccc(OC2CCN(C(=O)NCCn3ccnc3)CC2)c1C | 0.856
CC(NCc1cnc(C2CCC2)s1)c1ccccc1-n1cccn1 (configuration not stated) | 0.33
CN(C)CCN1CCCC12CCN(C(=O)c1ccncc1)CC2 | 6.29
Clc1ccc2cccnc2c1CN1CCCC(Cn2cncn2)C1 (configuration not stated) | 8.38
O=S1(=O)COCCN1Cc1ccc(F)cc1Cl | 14.7
CCn1ccnc1CN1CCNCC1C (configuration not stated) | -3.03
